Measured values from ChEMBL document CHEMBL4819122, “Novel 4-(piperazin-1-yl)quinolin-2(1H)-one bearing thiazoles with antiproliferative activity through VEGFR-2-TK inhibition” (Bioorg Med Chem, 2021).
The source made the active and inactive calls. The rule behind the calls is not given here.

How the values were obtained:
T47D [1] = experiment: Cytotoxicity against human T-47D assessed as growth inhibition at 10 uM by NCI protocol relative to control; type: functional; settings: read-out: GI
Outline: (§1)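 Run by the NCI under its standard protocol: one dose of 10 μM against a sixty-line panel from nine human tumour tissues. Result given as percent growth inhibition of treated cells relative to untreated cells.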

SK-MEL-5 = experiment: Cytotoxicity against human SK-MEL-5 assessed as growth inhibition at 10 uM by NCI protocol relative to control; type: functional; settings: read-out: GI
Outline: (§2)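 Run by NCI as a single-dose screen at 10 μM across the sixty-cell-line panel, which covers nine human tumour tissue types. The read-out is percent growth inhibition of treated cells relative to untreated cells.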

HL-60 = experiment: Cytotoxicity against human HL60 assessed as growth inhibition at 10 uM by NCI protocol relative to control; type: functional; settings: read-out: GI; outline: as §2
NCI-H23 = experiment: Cytotoxicity against human NCI-H23 assessed as growth inhibition at 10 uM by NCI protocol relative to control; type: functional; settings: read-out: GI; outline: as §2
NCI-H522 = experiment: Cytotoxicity against human NCI-H522 assessed as growth inhibition at 10 uM by NCI protocol relative to control; type: functional; settings: read-out: GI; outline: as §2
RXF 393 = experiment: Cytotoxicity against human RXF 393 assessed as growth inhibition at 10 uM by NCI protocol relative to control; type: functional; settings: read-out: GI; outline: as §2
DU-145 = experiment: Cytotoxicity against human DU-145 assessed as growth inhibition at 10 uM by NCI protocol relative to control; type: functional; settings: read-out: GI; outline: as §2
K562 = experiment: Cytotoxicity against human K-562 assessed as growth inhibition at 10 uM by NCI protocol relative to control; type: functional; settings: read-out: GI; outline: as §2
TK-10 = experiment: Cytotoxicity against human TK-10 assessed as growth inhibition at 10 uM by NCI protocol relative to control; type: functional; settings: read-out: GI; outline: as §1
CAKI-1 = experiment: Cytotoxicity against human Caki1 assessed as growth inhibition at 10 uM by NCI protocol relative to control; type: functional; settings: read-out: GI; outline: as §2
SF-295 = experiment: Cytotoxicity against human SF-295 assessed as growth inhibition at 10 uM by NCI protocol relative to control; type: functional; settings: read-out: GI; outline: as §2
BT-549 = experiment: Cytotoxicity against human BT-549 assessed as growth inhibition at 10 uM by NCI protocol relative to control; type: functional; settings: read-out: GI; outline: as §2
PC-3 = experiment: Cytotoxicity against human PC3 assessed as growth inhibition at 10 uM by NCI protocol relative to control; type: functional; settings: read-out: GI; outline: as §2
HCT-116 = experiment: Cytotoxicity against human HCT-116 assessed as growth inhibition at 10 uM by NCI protocol relative to control; type: functional; settings: read-out: GI; outline: as §2
SNB-19 = experiment: Cytotoxicity against human SNB-19 assessed as growth inhibition at 10 uM by NCI protocol relative to control; type: functional; settings: read-out: GI; outline: as §1
T47D [2] = experiment: Cytotoxicity against human T47D cells assessed as reduction in cell viability after 3 hrs by MTT assay
CCRF-CEM = experiment: Cytotoxicity against human CCRF-CEM assessed as growth inhibition at 10 uM by NCI protocol relative to control; type: functional; settings: read-out: GI; outline: as §2
SF-539 = experiment: Cytotoxicity against human […] assessed as growth inhibition at 10 uM by NCI protocol relative to control; type: functional; settings: read-out: GI; outline: as §2
A549 = experiment: Cytotoxicity against human A549 assessed as growth inhibition at 10 uM by NCI protocol relative to control; type: functional; settings: read-out: GI; outline: as §2
EKVX = experiment: Cytotoxicity against human EKVX assessed as growth inhibition at 10 uM by NCI protocol relative to control; type: functional; settings: read-out: GI; outline: as §2
MOLT-4 = experiment: Cytotoxicity against human MOLT-4 assessed as growth inhibition at 10 uM by NCI protocol relative to control; type: functional; settings: read-out: GI; outline: as §2
HOP-92 = experiment: Cytotoxicity against human HOP-92 assessed as growth inhibition at 10 uM by NCI protocol relative to control; type: functional; settings: read-out: GI; outline: as §2
OVCAR-4 = experiment: Cytotoxicity against human OVCAR-4 assessed as growth inhibition at 10 uM by NCI protocol relative to control; type: functional; settings: read-out: GI; outline: as §2
ACHN = experiment: Cytotoxicity against human ACHN assessed as growth inhibition at 10 uM by NCI protocol relative to control; type: functional; settings: read-out: GI; outline: as §2
MDA-MB-435 = experiment: Cytotoxicity against human MDA-MB-435 assessed as growth inhibition at 10 uM by NCI protocol relative to control; type: functional, cell-based; outline: as §2
SK-OV-3 = experiment: Cytotoxicity against human SK-OV-3 assessed as growth inhibition at 10 uM by NCI protocol relative to control; type: functional; settings: read-out: GI; outline: as §2
M14 = experiment: Cytotoxicity against human M14 assessed as growth inhibition at 10 uM by NCI protocol relative to control; type: functional; settings: read-out: GI; outline: as §2
HT-29 = experiment: Cytotoxicity against human HT29 assessed as growth inhibition at 10 uM by NCI protocol relative to control; type: functional; settings: read-out: GI; outline: as §2
SNB-75 = experiment: Cytotoxicity against human SNB-75 assessed as growth inhibition at 10 uM by NCI protocol relative to control; type: functional; settings: read-out: GI; outline: as §1
UACC-257 = experiment: Cytotoxicity against human UACC-257 assessed as growth inhibition at 10 uM by NCI protocol relative to control; type: functional; settings: read-out: GI; outline: as §1
SW-620 = experiment: Cytotoxicity against human SW-620 assessed as growth inhibition at 10 uM by NCI protocol relative to control; type: functional; settings: read-out: GI; outline: as §1
MDA-MB-231 = experiment: Cytotoxicity against human MDA-MB-231 assessed as growth inhibition at 10 uM by NCI protocol relative to control; type: functional; settings: read-out: GI; outline: as §2
SK-MEL-28 = experiment: Cytotoxicity against human SK-MEL-28 assessed as growth inhibition at 10 uM by NCI protocol relative to control; type: functional; settings: read-out: GI; outline: as §2
UO-31 = experiment: Cytotoxicity against human UO31 assessed as growth inhibition at 10 uM by NCI protocol relative to control; type: functional; settings: read-out: GI; outline: as §1
HCT-15 = experiment: Cytotoxicity against human HCT-15 assessed as growth inhibition at 10 uM by NCI protocol relative to control; type: functional; settings: read-out: GI; outline: as §2
NCI/ADR-RES = experiment: Cytotoxicity against human NCl/ADR-RES assessed as growth inhibition at 10 uM by NCI protocol relative to control; type: functional; settings: read-out: GI; outline: as §2
NCI-H460 = experiment: Cytotoxicity against human NCI-H460 assessed as growth inhibition at 10 uM by NCI protocol relative to control; type: functional; settings: read-out: GI; outline: as §2
OVCAR-8 = experiment: Cytotoxicity against human OVCAR-8 assessed as growth inhibition at 10 uM by NCI protocol relative to control; type: functional; settings: read-out: GI; outline: as §2
Hs-578T = experiment: Cytotoxicity against human HS 578T assessed as growth inhibition at 10 uM by NCI protocol relative to control; type: functional; settings: read-out: GI; outline: as §2
NCI-H322M = experiment: Cytotoxicity against human NCI-H322M assessed as growth inhibition at 10 uM by NCI protocol relative to control; type: functional; settings: read-out: GI; outline: as §2
HCC 2998 = experiment: Cytotoxicity against human HCC-2998 assessed as growth inhibition at 10 uM by NCI protocol relative to control; type: functional; settings: read-out: GI; outline: as §2
MDA-MB-468 = experiment: Cytotoxicity against human MDA-MB-468 assessed as growth inhibition at 10 uM by NCI protocol relative to control; type: functional; settings: read-out: GI; outline: as §2
RPMI-8226 = experiment: Cytotoxicity against human RPMI-8226 assessed as growth inhibition at 10 uM by NCI protocol relative to control; type: functional; settings: read-out: GI; outline: as §2
IGROV-1 = experiment: Cytotoxicity against human IGROVI assessed as growth inhibition at 10 uM by NCI protocol relative to control; type: functional; settings: read-out: GI; outline: as §2
A498 = experiment: Cytotoxicity against human A498 assessed as growth inhibition at 10 uM by NCI protocol relative to control; type: functional; settings: read-out: GI; outline: as §2
MCF7 = experiment: Cytotoxicity against human MCF7 assessed as growth inhibition at 10 uM by NCI protocol relative to control; type: functional; settings: read-out: GI; outline: as §2
SN12C = experiment: Cytotoxicity against human SN12C assessed as growth inhibition at 10 uM by NCI protocol relative to control; type: functional; settings: read-out: GI; outline: as §1
786-0 = experiment: Cytotoxicity against human 786-0 assessed as growth inhibition at 10 uM by NCI protocol relative to control; type: functional; settings: read-out: GI; outline: as §2
UACC-62 = experiment: Cytotoxicity against human UACC-62 assessed as growth inhibition at 10 uM by NCI protocol relative to control; type: functional; settings: read-out: GI; outline: as §1
U-251 = experiment: Cytotoxicity against human U251 assessed as growth inhibition at 10 uM by NCI protocol relative to control; type: functional; settings: read-out: GI; outline: as §1
LOX IMVI = experiment: Cytotoxicity against human LOX IMVI assessed as growth inhibition at 10 uM by NCI protocol relative to control; type: functional; settings: read-out: GI; outline: as §2
Malme-3M = experiment: Cytotoxicity against human MALME-3M assessed as growth inhibition at 10 uM by NCI protocol relative to control; type: functional; settings: read-out: GI; outline: as §2
SR = experiment: Cytotoxicity against human SR assessed as growth inhibition at 10 uM by NCI protocol relative to control; type: functional; settings: read-out: GI; outline: as §1

## COc1ccc(-c2csc(NC(=O)CN3CCN(c4cc(=O)[nH]c5ccc(F)cc45)CC3)n2)cc1
T47D [1]
  inhibition of growth at 10 µM: 69.2%
SK-MEL-5
  inhibition of growth at 10 µM: 25.4%
HL-60
  inhibition of growth at 10 µM: 23.5%
NCI-H23
  inhibition of growth at 10 µM: 16.6%
NCI-H522
  inhibition of growth at 10 µM: 21.6%
RXF 393
  inhibition of growth at 10 µM: 20.3%
DU-145
  inhibition of growth at 10 µM: 40%
K562
  inhibition of growth at 10 µM: 30.1%
TK-10
  inhibition of growth at 10 µM: 31.8%
CAKI-1
  inhibition of growth at 10 µM: 46.8%
SF-295
  inhibition of growth at 10 µM: 17.5%
BT-549
  inhibition of growth at 10 µM: 18.6%
PC-3
  inhibition of growth at 10 µM: 35.8%
HCT-116
  inhibition of growth at 10 µM: 15.9%
SNB-19
  inhibition of growth at 10 µM: 15.3%
T47D [2]
  IC50: 16.9 µM
CCRF-CEM
  inhibition of growth at 10 µM: 29.8%
SF-539
  inhibition of growth at 10 µM: 30.5%
A549
  inhibition of growth at 10 µM: 29.5%
EKVX
  inhibition of growth at 10 µM: 24.9%
MOLT-4
  inhibition of growth at 10 µM: 46.7%
HOP-92
  inhibition of growth at 10 µM: 25.4%
OVCAR-4
  inhibition of growth at 10 µM: 25.1%
ACHN
  inhibition of growth at 10 µM: 27.7%
MDA-MB-435
  growth inhibition (GI): inactive
SK-OV-3
  inhibition of growth at 10 µM: 10.4%
M14
  inhibition of growth at 10 µM: 19.2%
HT-29
  inhibition of growth at 10 µM: 22.1%
SNB-75
  inhibition of growth at 10 µM: 23.9%
UACC-257
  inhibition of growth at 10 µM: 14.5%
SW-620
  inhibition of growth at 10 µM: 34.6%
MDA-MB-231
  inhibition of growth at 10 µM: 24.5%
SK-MEL-28
  inhibition of growth at 10 µM: 13.7%
UO-31
  inhibition of growth at 10 µM: 24.9%
HCT-15
  inhibition of growth at 10 µM: 26.6%
NCI/ADR-RES
  inhibition of growth at 10 µM: 20.5%
NCI-H460
  inhibition of growth at 10 µM: 12.5%
OVCAR-8
  inhibition of growth at 10 µM: 17.2%
Hs-578T
  inhibition of growth at 10 µM: 32.9%
NCI-H322M
  inhibition of growth at 10 µM: 12.6%
HCC 2998
  inhibition of growth at 10 µM: 15.8%
MDA-MB-468
  inhibition of growth at 10 µM: 32%
RPMI-8226
  inhibition of growth at 10 µM: 40.9%
IGROV-1
  inhibition of growth at 10 µM: 45.6%
A498
  inhibition of growth at 10 µM: 49.9%
MCF7
  inhibition of growth at 10 µM: 28.4%
SN12C
  inhibition of growth at 10 µM: 29.1%
786-0
  inhibition of growth at 10 µM: 19.3%
UACC-62
  inhibition of growth at 10 µM: 28.1%
U-251
  inhibition of growth at 10 µM: 30.3%
LOX IMVI
  inhibition of growth at 10 µM: 20.8%
Malme-3M
  inhibition of growth at 10 µM: 33.6%
SR
  inhibition of growth at 10 µM: 34.7%
